Experimental data published in ChEMBL document CHEMBL3112403, “Design, synthesis and evaluation of second generation MurF inhibitors based on a cyanothiophene scaffold” (Eur J Med Chem, 2014).
pIC50: −log10 of the molar value.

Tests used:
[1] = target: T1, UDP-N-acetylmuramoyl-tripeptide--D-alanyl-D-alanine ligase (Streptococcus pneumoniae, UniProt Q9ZHC3); test: Inhibition of Streptococcus pneumoniae MurF ligase using D-Ala-D-Ala as substrate after 15 mins by malachite green assay
T1 sequence (Q9ZHC3 whole entry): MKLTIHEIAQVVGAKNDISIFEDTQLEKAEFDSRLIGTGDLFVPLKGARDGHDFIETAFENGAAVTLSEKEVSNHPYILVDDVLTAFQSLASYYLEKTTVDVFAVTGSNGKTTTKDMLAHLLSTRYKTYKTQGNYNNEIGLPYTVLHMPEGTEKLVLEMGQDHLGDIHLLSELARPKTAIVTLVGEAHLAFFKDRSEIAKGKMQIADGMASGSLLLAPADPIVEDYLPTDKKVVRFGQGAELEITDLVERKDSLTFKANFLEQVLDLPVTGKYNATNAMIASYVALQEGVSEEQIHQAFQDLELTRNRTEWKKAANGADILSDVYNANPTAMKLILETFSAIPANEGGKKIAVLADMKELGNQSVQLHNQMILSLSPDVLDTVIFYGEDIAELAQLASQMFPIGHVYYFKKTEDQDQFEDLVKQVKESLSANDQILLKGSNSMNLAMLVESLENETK
Summary of the method: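 Purified S. pneumoniae MurF in 50 mM Hepes pH 8.0 with 50 mM MgCl2, 0.005% Triton X-114, 100 µM D-Ala-D-Ala, 50 µM UMtri-L-Lys and 250 µM ATP, with 5% DMSO final. After 15 min at 37 °C, Biomol reagent was added and absorbance read at 650 nm, in duplicate. RA was taken against a 5% DMSO control. IC50 was the 50% RA point from seven concentrations.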

Escherichia coli [2] = test: Antibacterial activity against Escherichia coli ES100 harboring tolC deletion mutant assessed as growth inhibition by broth microdilution method; assay type: functional
Summary of the method: (§1)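 MIC by broth microdilution in Mueller-Hinton broth following CLSI guidelines. ES100 is the tolC derivative of AB734, and SM1411 is the acrAB derivative of 1411; both are efflux-deficient E. coli strains. Growth inhibition was read as the minimum inhibitory concentration.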

Escherichia coli [3] = test: Antibacterial activity against Escherichia coli SM1411 harboring acrAB deletion mutant assessed as growth inhibition by broth microdilution method; assay type: functional; summary of the method: as §1
Escherichia coli [4] = test: Antibacterial activity against Escherichia coli AB734 assessed as growth inhibition by broth microdilution method in presence of polymyxin B nonapeptide; assay type: functional
Summary of the method: (§2)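 Broth microdilution MIC in Mueller-Hinton broth per CLSI, run with 4 µg/mL polymyxin B nonapeptide to permeabilize the outer membrane.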

Escherichia coli [5] = test: Antibacterial activity against Escherichia coli AB734 assessed as growth inhibition by broth microdilution method; assay type: functional
Summary of the method: (§3)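 MICs by broth microdilution in Mueller-Hinton broth following CLSI guidelines.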

Escherichia coli [6] = test: Antibacterial activity against Escherichia coli 1411 assessed as growth inhibition by broth microdilution method in presence of polymyxin B nonapeptide; assay type: functional; summary of the method: as §2
Escherichia coli [7] = test: Antibacterial activity against Escherichia coli 1411 assessed as growth inhibition by broth microdilution method; assay type: functional; summary of the method: as §3
Staphylococcus aureus = test: Antibacterial activity against Staphylococcus aureus SH1000 assessed as growth inhibition by broth microdilution method; assay type: functional; summary of the method: as §3
[8] = Inhibition of Escherichia coli MurF ligase using D-Ala-D-Ala as substrate after 15 mins by malachite green assay
Summary of the method: (§4)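 After 15 min at 37 °C, Biomol reagent was added and phosphate read at 650 nm, in duplicate. RA was taken relative to a 5% DMSO control. IC50 was taken as the concentration giving 50% RA, from seven concentrations.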

Escherichia coli [9] = test: Inhibition of […] MurF ligase using D-Ala-D-Ala as substrate assessed as residual activity at 250 uM after 15 mins by malachite green assay; summary of the method: as §4

Compound	pIC50 [1]	MIC (Escherichia coli [2])	MIC (Escherichia coli [3])	MIC (Escherichia coli [4])	MIC (Escherichia coli [5])	MIC (Escherichia coli [6])	MIC (Escherichia coli [7])	MIC (Staphylococcus aureus)	pIC50 [8]	Activity (Escherichia coli [9])
N#Cc1c(NC(=O)c2cc(OCCNC(=O)C(F)(F)F)ccc2Cl)sc2c1CCN(Cc1ccc(-n3cnnn3)cc1)C2	3.99	64 µg/mL	> 256 µg/mL	> 256 µg/mL	> 256 µg/mL	> 256 µg/mL	> 256 µg/mL	> 256 µg/mL	3.82	
COc1ccc(CN2CCc3c(sc(NC(=O)c4cc(OCCNC(=N)N)ccc4Cl)c3C#N)C2)cc1.Cl	4.21	8 µg/mL	32 µg/mL	32 µg/mL	32 µg/mL	32 µg/mL	32 µg/mL	32 µg/mL	4.11	
Cl.N#Cc1c(NC(=O)c2cc(S(=O)(=O)NCCN)c(Cl)cc2Cl)sc2c1CCCC2	3.66	64 µg/mL	128 µg/mL	128 µg/mL	> 256 µg/mL	128 µg/mL	> 256 µg/mL	> 256 µg/mL	3.38	
Cl.N#Cc1c(NC(=O)c2cc(OCCCNC(=N)N)ccc2Cl)sc2c1CCCC2	4.11	8 µg/mL	16 µg/mL	32 µg/mL	32 µg/mL	32 µg/mL	32 µg/mL	> 256 µg/mL	3.99	
COC(=O)c1ccc(CN2CCc3c(sc(NC(=O)c4cc(OCCN)ccc4Cl)c3C#N)C2)cc1	3.96	32 µg/mL	64 µg/mL	64 µg/mL	> 256 µg/mL	64 µg/mL	> 256 µg/mL	128 µg/mL	4.06	
N#Cc1c(NC(=O)c2cccc(OCn3cc(Cl)cn3)c2)sc2c1CCC2	3.90								4.25	
N#Cc1c(NC(=O)c2cc(OCCN)ccc2Cl)sc2c1CCC(c1ccc(O)cc1)C2 (centres undefined)	4.24	8 µg/mL	32 µg/mL	16 µg/mL	> 256 µg/mL	16 µg/mL	> 256 µg/mL	> 256 µg/mL	4.09	
N#Cc1c(NC(=O)c2cc(OCCN)ccc2Cl)sc2c1CCN(Cc1ccc(-n3cnnn3)cc1)C2	3.34	> 256 µg/mL	> 256 µg/mL	> 256 µg/mL	> 256 µg/mL	> 256 µg/mL	> 256 µg/mL	> 256 µg/mL	4.08	
N#Cc1c(NC(=O)c2cc(OCCN)ccc2Cl)sc2c1CCN(Cc1ccccc1)C2	4.29	16 µg/mL	32 µg/mL	32 µg/mL	64 µg/mL	32 µg/mL	64 µg/mL	64 µg/mL	4.08	
N#Cc1c(NC(=O)c2cc(OCCCN)ccc2Cl)sc2c1CCCC2	3.89	32 µg/mL	32 µg/mL	32 µg/mL	64 µg/mL	32 µg/mL	64 µg/mL	128 µg/mL	3.57	
N#Cc1c(NC(=O)c2cc(OCCN)ccc2Cl)sc2c1CCN(Cc1cccc(O)c1)C2	3.92	64 µg/mL	64 µg/mL	64 µg/mL	128 µg/mL	64 µg/mL	128 µg/mL	> 256 µg/mL	3.82	
Cl.N#Cc1c(NC(=O)c2cc(OCCN)ccc2Cl)sc2c1CCCC2	3.77	32 µg/mL	32 µg/mL	32 µg/mL	128 µg/mL	32 µg/mL	128 µg/mL	128 µg/mL	3.68	
N#Cc1c(NC(=O)c2cc(OCCNC(=O)C(F)(F)F)ccc2Cl)sc2c1CCN(Cc1ccccc1)C2	3.76	> 256 µg/mL	> 256 µg/mL	> 256 µg/mL	> 256 µg/mL	> 256 µg/mL	> 256 µg/mL	> 256 µg/mL		46%
N#Cc1ccc(CN2CCc3c(sc(NC(=O)c4cc(OCCN)ccc4Cl)c3C#N)C2)cc1	3.97	32 µg/mL	64 µg/mL	64 µg/mL	< 256 µg/mL	64 µg/mL	< 256 µg/mL	128 µg/mL	4.12	
Cl.N#Cc1c(NC(=O)c2cc(OCCNC(=N)N)ccc2Cl)sc2c1CCCC2	4.12	8 µg/mL	8 µg/mL	8 µg/mL	16 µg/mL	8 µg/mL	16 µg/mL	64 µg/mL	4.25	
Cl.N#Cc1c(NC(=O)c2cc(OCCNC(=N)N)ccc2Cl)sc2c1CCN(Cc1cccc(O)c1)C2	3.93	32 µg/mL	64 µg/mL	64 µg/mL	128 µg/mL	64 µg/mL	128 µg/mL	32 µg/mL	3.84	
Cl.N#Cc1c(NC(=O)c2cccc(OCCNC(=N)N)c2)sc2c1CCCC2	3.78	16 µg/mL	16 µg/mL	> 256 µg/mL	64 µg/mL	64 µg/mL	64 µg/mL	64 µg/mL	3.59	
Cl.N#Cc1c(NC(=O)c2cc(OCCNC(=N)N)ccc2Cl)sc2c1CCN(Cc1ccc(O)cc1)C2	4.70	4 µg/mL	16 µg/mL	16 µg/mL	64 µg/mL	16 µg/mL	64 µg/mL	4 µg/mL	4.60	
N#Cc1c(NC(=O)c2cc(OCCN)ccc2Cl)sc2c1CCN(Cc1ccc(C(=O)O)cc1)C2	3.18	> 256 µg/mL	> 256 µg/mL	> 256 µg/mL	> 256 µg/mL	> 256 µg/mL	> 256 µg/mL	> 256 µg/mL	3.47	
